Experimental data from different studies.
Compare with care: the assays were run in different laboratories.
Read-out: cell growth or viability

| Compound | cell line | technique | tested at | time | quantity | value |
| --- | --- | --- | --- | --- | --- | --- |
| Nc1ncnc2c1c(/C=C/C(=O)O)nn2CC1CCCC1 | OE33 | resazurin |  | 5 days | EC50 | > 30 µM |
| CC(C)(C)c1cnc(CSc2cnc(NC(=O)C3CCN(CCCCCCCCSc4cccc5c4CN(C4CCC(=O)NC4=O)C5=O)CC3)s2)o1 (stereo not drawn) | HH | CCK-8 | 50 nM |  | viability | 90.8% |
| S=C(Nc1ccccc1)Nc1ccc(Oc2nnc(-c3ccc(Cl)cc3)c3ccccc23)cc1 | HepG2 | MTT | 10 µM | 24 h | viability | 2.77% |
| CC(C)(C)c1cnc(CSc2cnc(NC(=O)C3CCN(CCCCSc4cccc5c4C(=O)N(C4CCC(=O)NC4=O)C5=O)CC3)s2)o1 (stereo not drawn) | HH | CCK-8 | 0.1 µM |  | viability | 97.9% |
| CC(=NNC(=O)c1ccccc1)c1ccc(Nc2nnc(-c3ccc(Cl)cc3)c3ccccc23)cc1 | HepG2 | MTT | 2.5 µM |  | cell death | 95.8% |
| C=CC(=O)NC1CCN(c2ncc3ncnc(Nc4ccc(Oc5ccc6c(c5)ncn6C)c(C)c4)c3n2)CC1 | PANC-03-27 |  |  |  | EC50 | 0.0333 µM |
| CNc1ncc2c(/C=C/C(=O)O)nn(CC3CCCC3)c2n1 | OE33 | resazurin |  | 5 days | EC50 | > 30 µM |
| O=C(Nc1ccc(Oc2nnc(-c3ccc(Cl)cc3)c3ccccc23)cc1)c1ccccc1 | HepG2 | MTT | 0.156 µM |  | cell death | 45.6% |
| CNc1ncc2c(/C=C/C(=O)N3CCC(N(C)C)CC3)nn(CC3CCCC3)c2n1 | OE33 | resazurin |  | 5 days | EC50 | 15 µM |
| CC(C)(C)c1cnc(CSc2cnc(NC(=O)C3CCN(C(=O)COCCOCCSc4cccc5c4C(=O)N(C4CCC(=O)NC4=O)C5=O)CC3)s2)o1 (stereo not drawn) | HH | CCK-8 | 50 nM |  | viability | 97.9% |
| Nc1ncnc2c1c(/C=C/C(=O)N1CCC(O)CC1)nn2CC1CCCC1 | OE33 | resazurin |  | 5 days | EC50 | > 30 µM |
| O=C(Nc1ccccc1)Nc1ccc(Oc2nnc(-c3ccc(Cl)cc3)c3ccccc23)cc1 | HepG2 | MTT | 0.625 µM | 24 h | viability | 5.31% |
